From ChEMBL document CHEMBL3872225, “Synthesis, binding assays, cytotoxic activity and docking studies of benzimidazole and benzothiophene derivatives with selective affinity for the CB2 cannabinoid receptor” (Eur J Med Chem, 2016)

Experiments:
Cannabinoid receptor 1 = Cannabinoid receptor 1 (Homo sapiens, UniProt P21554); test: Displacement of [3H]CP-55940 from human recombinant CB1 receptor expressed in HEK293 cell membranes incubated for 1.5 hrs
Outline: (§1)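 Membranes from HEK-293 cells overexpressing human CB1 or CB2 incubated with increasing compound concentrations and 0.5 nM [3H]CP-55,940 at 30 °C for 1.5 h. […] Selectivity index is Ki CB1/Ki CB2.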

[1] = biological target: Cannabinoid receptor 1 (CB1) (Homo sapiens, UniProt P21554); test: Displacement of [3H]CP-55940 from human recombinant CB1 receptor expressed in HEK293 cell membranes at 1 uM incubated for 1.5 hrs relative to control; settings: probe [3H]CP-55940
Chain of Cannabinoid receptor 1 (CB1) (P21554 whole entry): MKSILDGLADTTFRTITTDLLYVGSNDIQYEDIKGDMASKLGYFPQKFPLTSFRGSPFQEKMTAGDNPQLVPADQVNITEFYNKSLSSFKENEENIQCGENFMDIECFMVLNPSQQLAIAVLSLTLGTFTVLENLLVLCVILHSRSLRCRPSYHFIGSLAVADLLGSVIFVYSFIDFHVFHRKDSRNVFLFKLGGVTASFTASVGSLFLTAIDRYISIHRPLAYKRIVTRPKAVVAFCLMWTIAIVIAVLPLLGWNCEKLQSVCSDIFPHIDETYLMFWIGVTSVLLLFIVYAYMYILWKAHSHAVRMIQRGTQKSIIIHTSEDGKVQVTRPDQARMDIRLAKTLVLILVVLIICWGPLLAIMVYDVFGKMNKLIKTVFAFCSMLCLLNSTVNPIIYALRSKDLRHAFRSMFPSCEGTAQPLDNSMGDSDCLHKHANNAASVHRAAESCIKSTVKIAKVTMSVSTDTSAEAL
Outline: (§2)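 Single-point screen on HEK-293 membranes overexpressing human CB1 or CB2. […] Compounds displacing more than 50% at 1 μM went on to full curves.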

Cannabinoid receptor 2 [2] = biological target: T1, Cannabinoid receptor 2 (Homo sapiens, UniProt P34972); test: Displacement of [3H]CP-55940 from human recombinant CB2 receptor expressed in HEK293 cell membranes at 1 uM incubated for 1.5 hrs relative to control; outline: as §2
T1 sequence (P34972 whole entry): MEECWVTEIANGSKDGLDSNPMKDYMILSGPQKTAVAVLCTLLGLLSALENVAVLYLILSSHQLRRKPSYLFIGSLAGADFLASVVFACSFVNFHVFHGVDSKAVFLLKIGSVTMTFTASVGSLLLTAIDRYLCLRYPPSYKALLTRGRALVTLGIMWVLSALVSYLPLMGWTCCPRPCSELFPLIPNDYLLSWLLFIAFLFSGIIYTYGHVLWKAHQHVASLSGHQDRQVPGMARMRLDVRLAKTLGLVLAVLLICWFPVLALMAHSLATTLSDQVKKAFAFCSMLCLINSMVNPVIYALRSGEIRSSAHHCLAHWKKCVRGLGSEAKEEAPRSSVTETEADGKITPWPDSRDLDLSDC

Cannabinoid receptor 2 [3] = biological target: T1, Cannabinoid receptor 2; test: Displacement of [3H]CP-55940 from human recombinant CB2 receptor expressed in HEK293 cell membranes incubated for 1.5 hrs; outline: as §1
Homo sapiens = species: Homo sapiens; test: Selectivity index, ratio of Ki for displacement of [3H]CP-55940 from human recombinant CB1 receptor to Ki for displacement of [3H]CP-55940 from human recombinant CB2 receptor; outline: as §1
[4] = Cytotoxicity against human HeLa cells assessed as reduction in cell viability measured after 72 hrs by MTT assay; assay type: functional, cell-based
Outline: (§3)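 Cells kept in RPMI 1640 with 5% FBS, penicillin/streptomycin, 37 °C, 5% CO2. Seeded at 10,000 cells/well, then exposed to compounds at 0.001–10 μM in 5% FBS-RPMI for 72 h at 37 °C. MTT added for 4 h, formazan dissolved overnight in 10% SDS/0.1 mM HCl, absorbance read at 570 nm. […] Etoposide as positive control.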

[5] = Cytotoxicity against resistant human HCT116 cells assessed as reduction in cell viability measured after 72 hrs by MTT assay; assay type: functional, cell-based; settings: HCT-116, 72 h; outline: as §3
[6] = Cytotoxicity against African green monkey Vero cells assessed as reduction in cell viability measured after 72 hrs by MTT assay; assay type: toxicity, cell-based; settings: Chlorocebus sabaeus (African green monkey); outline: as §3
[7] = Cytotoxicity against human HL60 cells assessed as reduction in cell viability measured after 72 hrs by MTT assay; assay type: functional, cell-based; settings: HL-60, 72 h; outline: as §3
[8] = Cytotoxicity against human H1975-1 cells assessed as reduction in cell viability measured after 72 hrs by MTT assay; assay type: functional, cell-based; outline: as §3

Chain of Cannabinoid receptor 1 (P21554 whole entry): as the sequence (P21554 whole entry) above

SMILES | IC50 (Cannabinoid receptor 1) [nM] | Ki (Cannabinoid receptor 1) [nM] | inhibition at 1.5 h, 1 µM [1] [%] | inhibition (Cannabinoid receptor 2 [2]) [%] | IC50 (Cannabinoid receptor 2 [3]) [nM] | Ki (Cannabinoid receptor 2 [3]) [nM] | Ratio Ki (Homo sapiens) | IC50 [4] [nM] | IC50 [5] [nM] | IC50 at 72 h [6] [nM] | IC50 [7] [nM] | IC50 [8] [nM]
COc1ccc(-c2nc3ccccc3n2C(=O)c2cccc3ccccc23)cc1 | 8100 | 4900 | > 50 | > 50 | 7700 | 1900 | 2.57 | > 10000 | 1700 | > 10000 | 146 | > 10000
COc1ccc(C(=O)c2c(CC(C)C)sc3ccccc23)cc1 | 7600 | 4600 | > 50 | > 50 | 700 | 100 | 46 | > 10000 | > 10000 | > 10000 | 66 | > 10000
O=C(c1cccc2ccccc12)n1c(C2CCCC2)nc2ccccc21 | > 10000 | > 10000 | > 50 | > 50 | 2900 | 700 | > 14 | > 10000 | > 10000 | > 10000 | 106 | > 10000
O=C(c1cc2ccccc2s1)c1cccc2ccccc12 | 4500 | 2700 | > 50 | > 50 | 4100 | 1000 | 2.7 | > 10000 | > 10000 | > 10000 | 51 | > 10000
O=C(c1cccc2ccccc12)c1csc2ccccc12 | > 10000 | > 10000 | > 50 | > 50 | 1100 | 200 | > 50 | > 10000 | > 10000 | > 10000 | 58 | > 10000
Cc1nc2ccccc2n1C(=O)c1cccc2ccccc12 | > 10000 | > 10000 | > 50 | > 50 | > 10000 | > 10000 |  | > 10000 | > 10000 | > 10000 | 93 | > 10000
COc1cc([C@@H]2c3cc4c(cc3[C@@H](O[C@@H]3O[C@@H]5CO[C@@H](C)O[C@H]5[C@H](O)[C@H]3O)[C@H]3COC(=O)[C@H]23)OCO4)cc(OC)c1O [ETOPOSIDE] |  |  |  |  |  |  |  | 8200 | 2800 | 1500 | 2100 | 9500
CCCCc1nc2ccccc2n1C(=O)c1cccc2ccccc12 | 9700 | 5900 | > 50 | > 50 | 1700 | 400 | 14.7 | > 10000 | 560 | 4100 | 105 | > 10000
COc1ccc(-c2sc3ccccc3c2C(=O)c2cccc3ccccc23)cc1 | 8400 | 5100 | > 50 | > 50 | 1400 | 300 | 17 | > 10000 | > 10000 | > 10000 | 71 | > 10000
COc1ccc(C(=O)c2c(-c3ccc(OC)cc3)sc3ccccc23)cc1 | 1100 | 700 | > 50 | > 50 | 400 | 100 | 7 | > 10000 | > 10000 | > 10000 | 76 | > 10000
COc1ccc(C(=O)n2c(CC(C)C)nc3ccccc32)cc1 | > 10000 | > 10000 | > 50 | > 50 | > 10000 | > 10000 |  | > 10000 | 3560 | > 10000 | 34 | > 10000
CC(C)c1nc2ccccc2n1C(=O)c1cccc2ccccc12 | > 10000 | > 10000 | > 50 | > 50 | 2100 | 500 | > 20 | > 10000 | 4410 | 7230 | 70 | > 10000
CCCCc1nc2ccccc2n1C(=O)c1ccc(OC)cc1 | > 10000 | > 10000 | > 50 | > 50 | 6300 | 1600 | > 6.25 | > 10000 | > 10000 | 170 | 61 | > 10000
CCCc1sc2ccccc2c1C(=O)c1ccc(OC)cc1 | > 10000 | > 10000 | > 50 | > 50 | 1200 | 300 | > 33 | > 10000 | > 10000 | > 10000 | 80 | > 10000
COc1ccc(C(=O)n2c(C(C)(C)C)nc3ccccc32)cc1 | > 10000 | > 10000 | > 50 | > 50 | 2400 | 600 | > 16.7 | > 10000 | 20 | > 10000 | 55 | > 10000
COc1ccc(Cn2c(-c3ccc(OC)cc3)nc3ccccc32)cc1 | > 10000 | > 10000 | > 50 | > 50 | 2700 | 700 | > 14 | 3060 | 1750 | > 10000 | 57 | > 10000
CCc1sc2ccccc2c1C(=O)c1cccc2ccccc12 | 8400 | 5100 | > 50 | > 50 | 2900 | 700 | 7.28 | > 10000 | > 10000 | > 10000 | 99 | > 10000
CCCc1nc2ccccc2n1C(=O)c1cccc2ccccc12 | > 10000 | > 10000 | > 50 | > 50 | > 10000 | > 10000 |  | > 10000 | 2400 | > 10000 | 100 | > 10000
COc1ccc(C(=O)n2c(C)nc3ccccc32)cc1 | > 10000 | > 10000 | > 50 | > 50 | > 10000 | > 10000 |  | > 10000 | 10 | 1230 | 57 | > 10000
CCCCCc1sc2ccccc2c1C(=O)c1cccc2ccccc12 | 800 | 500 | > 50 | > 50 | 1300 | 300 | 1.7 | > 10000 | > 10000 | > 10000 | 170 | > 10000
CCCc1nc2ccccc2n1C(=O)c1ccc(OC)cc1 | > 10000 | > 10000 | > 50 | > 50 | 7600 | 1900 | > 5.26 | > 10000 | 120 | 300 | 102 | > 10000
COc1ccc(C(=O)n2c(C3CCCCC3)nc3ccccc32)cc1 | > 10000 | > 10000 | > 50 | > 50 | 2800 | 700 | > 14 | > 10000 | > 10000 | 1640 | 85 | > 10000
CC(C)(C)c1nc2ccccc2n1C(=O)c1cccc2ccccc12 | > 10000 | > 10000 | > 50 | > 50 | 300 | 80 | > 125 | > 10000 | > 10000 | > 10000 | 130 | > 10000
Cc1c(C(=O)c2cccc3ccccc23)c2cccc3c2n1[C@H](CN1CCOCC1)CO3 [WIN-552122] |  |  |  |  |  |  |  | 980 | 920 | 310 | 7 | 3800
